The entries come from a sample that favours hits as a whole.
XBP1 UPR activ: adaptive UPR (XBP1) activation; CHO-XBP1 luciferase reporter, IRE1-XBP1 UPR activation, luminescence; percent of tunicamycin response, DMSO as zero; activation, % at 20 µM; 0.33% of 330,000 active;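 active = versus positive control, 20 µM dose yields 30% or more activation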
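Material: IRE1-XBP1 luciferase reporter CHO line / Quantity: one thousand reporter cells per well / Buffer or medium: F12 with 10% serum / Compound: 20 µM single concentration, DMSO 1% / Times: 6 h treatment, 37 °C / Detection: Steady-Glo luciferase glow luminescence, 10 min after reagent addition / Benchmarks: tunicamycin high, DMSO low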
Lmaj promast: reduces viability of Leishmania major promastigotes; resazurin fluorescence viability; inhibition, % at 10 µM; 9% of 200,000 active; AID 1063; in the data active = inhibition above about 50%;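 also: promastigotes grown with compound for 44 hours at 28 °C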
UPR CHOP act: activators of apoptotic arm of unfolded protein response (CHOP); 0.34% of 330,000 active; activation, % at 10 µM; CHO-CHOP luciferase reporter, UPR activation, luminescence; percent of tunicamycin response over DMSO baseline;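 active = at 10 µM dose, activation of 40% or more, normalized to positive control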
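System: CHO CHOP reporter cells. Amount: 500 cells per well. Buffer or medium: F12 medium, 10% FBS. Compound dosing: one dose, 10 µM in 0.5% DMSO. Incubation: 6 h compound exposure at 37 °C after overnight seeding. Technique: Steady-Glo luciferase luminescence. Benchmarks: tunicamycin and DMSO controls.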
T cruzi repl: T. cruzi replication inhibition | T. cruzi beta-gal in NIH3T3, luminescence, 90 h | inhibition, % (no concentration beside the values) | 1.4% of 300,000 active;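 active = mean inhibition across valid replicates above about 55%, limit read from the data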;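 also: signal also drops with host cell toxicity which is not excluded here; higher percent means less beta-gal luminescence so fewer parasites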
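System: mouse NIH/3T3 fibroblasts infected with β-gal-expressing T. cruzi Tulahuen C4 / Input: NIH/3T3 cells, 5,000 per well / Buffer or medium: Low-serum DMEM with 2% FBS / Probe or stimulus: 5000 reporter trypomastigotes per well / Schedule: ≥90 h infection period, 3 h prior cell attachment / Measured by: GalScreen luminescence, 60 min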
Dynein transport: blocks dynein driven cargo transport along microtubules; 3617.4 mouse cells, GR-EGFP nuclear translocation imaging; test concentration mostly 20 µM; stimulated with dexamethasone, 1 µM; active compounds read low; z-score, hits read low; 0.47% of 220,000 active; AID 1381;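 active = plate z-score of nuclear minus cytoplasmic receptor signal below a set negative limit, without overly bright fluorescence or cell loss, cut at about -3.5 in these data, passing the limit was not always enough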;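 also: z-score of nuclear minus cytoplasmic ring GR-EGFP intensity difference per well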
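medium = tetracycline-free induction medium containing charcoal-stripped FBS | probe or stimulus = dexamethasone, 1.0 µM final | timing = 48 h induction, then 1 h compound, then 30 min agonist, 37 °C | detection = automated 10x imaging of fixed Hoechst-stained cells | read-out basis = nuclear versus cytoplasmic GR-EGFP signal, averaged per well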
CHOP inhibitor: inhibitors of CHOP induction in ER stress response; CHO-K1 CHOP-promoter luciferase, tunicamycin-induced, 15-18 h; inhibition, % at 10 µM; 3.8% of 220,000 active; AID 2732;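 active = compounds that reduced the stress-induced luciferase reporter signal by more than about 70% of percent inhibition, limit read from the data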
CHOP confirm: confirmation of CHOP induction inhibitors. 45% of 2,100 active. CHO-CHOP promoter luciferase reporter, tunicamycin-induced, luminescence. inhibition, % at 10 µM. AID 504437. shares compounds with CHOP inhibitor;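 active = mean of three repeat readings of reporter signal inhibition above a set limit, cut at about 70% in these data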
Large screens that a line does not name were inactive (follow-up assays come after a bar, where shown).

O=C(NCc1csc(-c2ccccc2)n1)c1cc(F)cc2c1OCOC2	none (no result: Lmaj promast)
O=C(c1ccco1)N1CCN(c2c(-c3ccccc3)c3cc(Cl)ccc3[nH]c2=O)CC1	CHOP inhibitor 97 | CHOP confirm 115
O=C(Nc1cccc(Cl)c1)Nc1ccnc(-c2cccnc2)n1	CHOP inhibitor 105 | CHOP confirm 105
CCOC(=O)c1c(C)oc2c1c1c(c3ccccc32)OCN(Cc2cccnc2)C1	none (no result: XBP1 UPR activ, UPR CHOP act, T cruzi repl)
O=C(CCSc1ccccc1Cl)Nc1cccc([N+](=O)[O-])c1	none
Cc1cc(C)cc(NC(=O)CSc2nnc(CNC(=O)c3ccco3)n2C)c1	none (no result: Lmaj promast, T cruzi repl, Dynein transport, CHOP inhibitor)
CCCCOC(=O)c1ccc(NC(=O)c2ccoc2C)cc1	CHOP inhibitor 101 | CHOP confirm inactive
O=C(Nc1nccs1)c1cc2c(s1)CCCCC2	CHOP inhibitor 98 | CHOP confirm 78
CCCCCCNC(=O)CC(c1ccccc1)c1cc(Br)ccc1O (stereo unspecified)	CHOP inhibitor 101 | CHOP confirm 112
COc1ccc2cc(C(c3nnnn3C3CCCC3)N3CCOCC3)c3nnnn3c2c1 (stereo unspecified)	none
CCOC(=O)c1sc(NC(=O)CSc2nnnn2-c2ccc(C)cc2C)nc1C	CHOP inhibitor 100.2 | CHOP confirm inactive
Cc1ccc(-c2[nH]ncc2/C=N/n2c(COc3ccccc3C)nc3ccccc3c2=O)cc1	Lmaj promast 75, CHOP inhibitor 100 | CHOP confirm inactive
O=C1CC(c2ccccc2)CC(O)=C1C=Nc1cccc(Cl)c1 (stereo unspecified)	CHOP inhibitor 102 | CHOP confirm 76
Nc1c(S(=O)(=O)c2cccc(Cl)c2)c2nc3ccccc3nc2n1/N=C/c1ccc(O)c(O)c1	Lmaj promast 100, T cruzi repl 62, CHOP inhibitor 107 | CHOP confirm 103
COc1ccc(C(=O)c2ccccc2)c(O)c1	none
O=C(CSc1nnc(SCc2ccccc2)s1)N/N=C/C=C\c1ccco1	none
O=S(=O)(/N=S1/CC=CCN1S(=O)(=O)c1ccccc1)c1ccccc1 (stereo unspecified)	CHOP inhibitor 103.5 | CHOP confirm inactive
O=c1c2ccccc2nc(-c2ccccc2)n1CCN1CCOCC1	none
CCOc1ccc(NC(=O)c2cccc3ccccc23)cc1	none (no result: Lmaj promast, Dynein transport, CHOP inhibitor)
OC(CNCC(c1ccc(Cl)cc1Cl)c1c[nH]c2ccccc12)c1ccccc1 (stereo unspecified)	Lmaj promast 100, T cruzi repl 82, CHOP inhibitor 107 | CHOP confirm 125
O=C1C=CC(=O)N1N(c1ccccc1)c1ccccc1	CHOP inhibitor 107.2 | CHOP confirm 117.8
CCOC(=O)C1(Cc2ccc(OC)cc2)CCN(C(=O)C2=CCCC2)CC1	CHOP inhibitor 102 | CHOP confirm inactive
O=C(/C=C/c1ccccc1Cl)Nc1cccnc1	none (no result: Lmaj promast, Dynein transport, CHOP inhibitor)
O=C(c1ccco1)N(Cc1cccc([N+](=O)[O-])c1)c1ccc(Br)cc1	none
CCc1ccc2[nH]c(=O)c(C(c3nnnn3Cc3ccco3)N3CCC(C)CC3)cc2c1 (stereo unspecified)	CHOP inhibitor 99 | CHOP confirm 77
Cc1cc(C(=O)C(C)OC(=O)c2ccc(NC(=O)CC#N)cc2)c(C)n1-c1ccccc1 (stereo unspecified)	none (no result: Lmaj promast, Dynein transport, CHOP inhibitor)
COc1ccc(NC(=O)CN2CCCC(C)C2)c([N+](=O)[O-])c1 (stereo unspecified)	CHOP inhibitor 101.1 | CHOP confirm inactive
O=C(NCCN1CCCC1=O)C1CCC(=O)N(CCc2cccc(F)c2)C1 (stereo unspecified)	none (no result: Lmaj promast, Dynein transport, CHOP inhibitor)

Screening results deposited in PubChem BioAssay by several laboratories.
